Experimental data published in article PMC2857554 (Nature chemical biology, 2010).

Columns and labels:
mammalian cells = details: cited from earlier work
Mps1 = details: cited from earlier work
[1] = test system: UTRM10 cells expressing LAP-Mps1 M602Q; test: pHistone H3 immunoblot in cells expressing inhibitor-resistant Mps1; format: cell-based; details: thymidine/taxol arrest; VX-680 2 µM
U2OS cells [2] = test: Intracellular Aurora B kinase activity, immunoblot; format: cell-based; details: taxol and MG132, mitotic shake-off
[3] = test system: Hela S3 cells expressing histone H2B-GFP; test: Mitotic escape, time-lapse, nocodazole arrest; format: cell-based; details: nocodazole-arrested cells
Outline: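 Hela S3 cells expressing H2B-GFP were treated with nocodazole with or without test compound. They were imaged in a heated chamber (37°C, 5% CO2), with DIC and GFP frames every 5 min across 5 z-planes. Mitotic exit was scored by nuclear envelope reassembly, counting 150 cells per population.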

hTERT-RPE1 cells = test: PARP cleavage immunoblot; format: cell-based; details: 25 µM
Hela S3 or U2OS cells = test: Centrosome duplication in cycling cells; format: cell-based; details: 10 µM, 1 or 2 cell doublings
Outline: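 Hela S3 and U2OS cells on 12-mm coverslips were synchronized, then cycled in test compound or DMSO for one or two cell cycles. Mitotic spindles were stained for centrin, α-tubulin and DNA. The percentage of mitotic cells with fewer than 4 centrin dots was scored, counting 135–300 cells per arm. Results are mean ± SD from three independent experiments.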

HCT116 cells [4] = test: Colony outgrowth assay; format: cell-based; details: 5–10 µM, 10 days
UTRM10 cells = test: Centriole overduplication under hydroxyurea; format: cell-based; details: 10 or 25 µM with hydroxyurea, 48 hours
Outline: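 UTRM10 cells co-treated for 48 h with hydroxyurea (4 mM) plus test compound (10 or 25 µM) or DMSO vehicle. Centrioles were scored by centrin immunostaining, with about 433–485 cells counted per condition. Results are mean ± SD of three independent experiments.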

U2OS cells [5] = test: Mitotic escape assay; format: cell-based
[6] = test system: U2OS cells with Plk4 overexpression; test: Proliferation assay of PLK4-overexpressing U2OS cells; format: cell-based; details: 48, 72, 96 hours
HCT116 cells [7] = test: PARP cleavage immunoblot; format: cell-based
Outline: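 HCT116 cells in McCoy's 5A with 10% FBS were treated with test compound at a series of concentrations. Lysates were collected at 24, 48 and 72 h and immunoblotted for PARP cleavage.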

Aurora B = Aurora B (Homo sapiens, UniProt Q96GD4); test: Lanthascreen in vitro assay on Aurora B; format: binding; details: in vitro assays
Chain of Aurora B (Q96GD4 whole entry): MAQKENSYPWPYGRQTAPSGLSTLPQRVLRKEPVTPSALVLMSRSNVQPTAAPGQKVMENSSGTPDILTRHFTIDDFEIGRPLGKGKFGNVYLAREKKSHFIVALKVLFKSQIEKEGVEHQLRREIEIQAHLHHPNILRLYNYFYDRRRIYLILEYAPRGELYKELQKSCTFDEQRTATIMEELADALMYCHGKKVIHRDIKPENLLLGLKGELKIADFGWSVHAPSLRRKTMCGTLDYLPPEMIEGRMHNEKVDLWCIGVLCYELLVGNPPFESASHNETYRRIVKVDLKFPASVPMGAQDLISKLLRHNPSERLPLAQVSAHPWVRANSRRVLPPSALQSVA

[8] = test system: PtK2 cells stably expressing HsMad2-EYFP; test: Mad2 kinetochore establishment assay; format: cell-based, Potorous tridactylus; details: 10 µM, NEB to NER
[9] = test system: U2OS H2B–GFP cells with Plk4 overexpression; test: Time-lapse of mitosis in cells with extra centrosomes; format: cell-based; details: extra centrosome containing cells
Outline: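 U2OS H2B–GFP cells with doxycycline-inducible Plk4 were blocked in thymidine for 18 h, then released into doxycycline (2 µg·ml−1) for 10 h. A second 18 h thymidine block followed, then release into medium for 6 h. Cells were treated with 5 µM test compound and imaged by time-lapse at 37°C, 5% CO2.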

HCT116 cells [10] = test: Proliferation assay; format: cell-based
MCF10A cells = test: PARP cleavage immunoblot; format: cell-based; details: 25 µM

Row | SMILES | effectiveness in mammalian cells (mammalian cells) | inhibition of Mps1 kinase activity in S. cerevisiae (Mps1) | mitotic escape despite LAP-Mps1 M602Q [1] | hyperphosphorylation status of Mps1 (mobility shift) (U2OS cells [2]) | phosphorylation of Aurora B at Thr232 (U2OS cells [2]) | time within which the majority of cells escape mitosis [3] | apoptosis-associated PARP cleavage (hTERT-RPE1 cells) | mitotic cells containing less than 4 centrioles, versus vehicle (Hela S3 or U2OS cells) | cell viability and clonal survival (HCT116 cells [4]) | effect on centriole overduplication (UTRM10 cells) | 4c pHistone H3 negative cells, flow cytometry (U2OS cells [5]; nocodazole-arrested cells) | cyclin B protein levels (U2OS cells [5]; thymidine/nocodazole arrest, 4 hrs inhibitor, reversed by MG132) | additional cytotoxicity versus parental U2OS [6] | onset of PARP cleavage (apoptosis) (HCT116 cells [7]) | activity against Aurora B in vitro (Aurora B) | less time spent in mitosis versus DMSO [8] | decrease in time spent in mitosis [9] | cytotoxic concentrations (HCT116 cells [10]) | apoptosis-associated PARP cleavage (MCF10A cells)
1 | O=c1[nH]c2ccc(Br)cc2o1 [cincreasin] | ineffective | effective | – | – | – | – | – | – | – | – | – | – | – | – | – | – | – | – | –
2 | Cc1cc(Nc2cc(N3CCN(C)CC3)nc(Sc3ccc(NC(=O)C4CC4)cc3)n2)n[nH]1 [VX-680] | – | – | still capable of executing an efficient mitotic escape | did not adversely affect | inhibited | – | – | – | – | – | – | – | – | – | – | – | – | – | –
3 | COc1cc(N2CCC(O)CC2)ccc1Nc1cc(Nc2ccccc2S(=O)(=O)C(C)C)c2cc[nH]c2n1 [Mps1-IN-1] | – | – | – | – | dose-dependent reduction | ≤ 1 h | little-to-no apoptosis-associated PARP cleavage | no significant difference | severe loss of cell viability and clonal survival | no effect | dose-dependent accumulation of 4c pHistone H3 negative cells | dropped with increasing concentration | no detectable additional cytotoxicity | 48 h | does not exhibit activity against Aurora B | roughly 40% | 4 fold | 5 to 10 µM | little-to-no apoptosis-associated PARP cleavage
